Measured values published in ChEMBL document CHEMBL3124806, “Imidazopyridine-fused [1,3]-diazepinones: synthesis and antiproliferative activity” (Eur J Med Chem, 2014).

Key:
Type in all cases: functional
NCI-H322M = assay: Cytotoxicity against human NCI-H322M cells assessed as cell growth at 10 uM after 48 hrs by SRB assay relative to untreated control; details: read-out: Activity
Method in brief: (§1)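 NCI-60 one-dose screen: each agent added at 10 µM, cultures incubated 48 h. Endpoint by sulforhodamine B protein-binding dye read spectrophotometrically; growth expressed as percent of untreated control cells.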

[1] = Cytotoxicity against human Hs578T cells assessed as cell growth at 10 uM after 48 hrs by SRB assay relative to untreated control; details: Hs-578T, read-out: Activity
Method in brief: (§2)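 NCI-60 panel screen at a single concentration of 10 μM with 48 h incubation. Cell density measured by sulforhodamine B protein-binding dye and read spectrophotometrically. Growth expressed as percent of untreated control cells.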

COLO 205 = assay: Cytotoxicity against human COLO205 cells assessed as cell growth at 10 uM after 48 hrs by SRB assay relative to untreated control; details: COLO 205, 48 h, read-out: Activity; method in brief: as §2
MDA-MB-231 = assay: Cytotoxicity against human MDA-MB-231 cells assessed as cell growth at 10 uM after 48 hrs by SRB assay relative to untreated control; details: MDA-MB-231, 48 h, read-out: Activity; method in brief: as §1
SNB-19 = assay: Cytotoxicity against human SNB19 cells assessed as cell growth at 10 uM after 48 hrs by SRB assay relative to untreated control; details: SNB-19, 48 h, read-out: Activity
Method in brief: (§3)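 NCI-60 single-dose screen. Compounds were added to the cultures at 10 μM and incubated for 48 h. The end point was sulforhodamine B protein staining read spectrophotometrically. Growth is reported as percent of untreated control cells.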

NCI-H226 = assay: Cytotoxicity against human NCI-H226 cells assessed as cell growth at 10 uM after 48 hrs by SRB assay relative to untreated control; details: NCI-H226, 48 h, read-out: Activity; method in brief: as §1
CAKI-1 = assay: Cytotoxicity against human Caki1 cells assessed as cell growth at 10 uM after 48 hrs by SRB assay relative to untreated control; details: CAKI-1, 48 h, read-out: Activity; method in brief: as §2
SF-539 = assay: Cytotoxicity against human SF539 cells assessed as cell growth at 10 uM after 48 hrs by SRB assay relative to untreated control; details: SF-539, 48 h, read-out: Activity; method in brief: as §1
SK-MEL-28 = assay: Cytotoxicity against human SK-MEL-28 cells assessed as cell growth at 10 uM after 48 hrs by SRB assay relative to untreated control; details: SK-MEL-28, 48 h, read-out: Activity; method in brief: as §3
HT-29 = assay: Cytotoxicity against human HT-29 cells assessed as cell growth at 10 uM after 48 hrs by SRB assay relative to untreated control; details: HT-29, 48 h, read-out: Activity; method in brief: as §2
SN12C = assay: Cytotoxicity against human SN12C cells assessed as cell growth at 10 uM after 48 hrs by SRB assay relative to untreated control; details: read-out: Activity; method in brief: as §3
[2] = Cytotoxicity against human UO31 cells assessed as cell growth at 10 uM after 48 hrs by SRB assay relative to untreated control; details: UO-31, 48 h, read-out: Activity; method in brief: as §3
M14 = assay: Cytotoxicity against human M14 cells assessed as cell growth at 10 uM after 48 hrs by SRB assay relative to untreated control; details: M14, 48 h, read-out: Activity; method in brief: as §2
[3] = Cytotoxicity against human NCI-ADR-RES cells assessed as cell growth at 10 uM after 48 hrs by SRB assay relative to untreated control; details: read-out: Activity; method in brief: as §1
BT-549 = assay: Cytotoxicity against human BT549 cells assessed as cell growth at 10 uM after 48 hrs by SRB assay relative to untreated control; details: BT-549, 48 h, read-out: Activity; method in brief: as §2
RXF 393 = assay: Cytotoxicity against human RXF393 cells assessed as cell growth at 10 uM after 48 hrs by SRB assay relative to untreated control; details: RXF 393, 48 h, read-out: Activity; method in brief: as §1
T47D = assay: Cytotoxicity against human T47D cells assessed as cell growth at 10 uM after 48 hrs by SRB assay relative to untreated control; details: read-out: Activity; method in brief: as §3
HCC 2998 = assay: Cytotoxicity against human HCC2998 cells assessed as cell growth at 10 uM after 48 hrs by SRB assay relative to untreated control; details: HCC 2998, 48 h, read-out: Activity; method in brief: as §2
OVCAR-8 = assay: Cytotoxicity against human OVCAR8 cells assessed as cell growth at 10 uM after 48 hrs by SRB assay relative to untreated control; details: OVCAR-8, 48 h, read-out: Activity; method in brief: as §1
[4] = Cytotoxicity against human OVCAR5 cells assessed as cell growth at 10 uM after 48 hrs by SRB assay relative to untreated control; details: OVCAR-5, 48 h, read-out: Activity; method in brief: as §1
ACHN = assay: Cytotoxicity against human ACHN cells assessed as cell growth at 10 uM after 48 hrs by SRB assay relative to untreated control; details: read-out: Activity; method in brief: as §2
[5] = Cytotoxicity against human UACC257 cells assessed as cell growth at 10 uM after 48 hrs by SRB assay relative to untreated control; details: UACC-257, 48 h, read-out: Activity; method in brief: as §3
HCT-15 = assay: Cytotoxicity against human HCT15 cells assessed as cell growth at 10 uM after 48 hrs by SRB assay relative to untreated control; details: HCT-15, 48 h, read-out: Activity; method in brief: as §2
OVCAR-3 = assay: Cytotoxicity against human OVCAR3 cells assessed as cell growth at 10 uM after 48 hrs by SRB assay relative to untreated control; details: OVCAR-3, 48 h, read-out: Activity; method in brief: as §1
NCI-H460 = assay: Cytotoxicity against human NCI-H460 cells assessed as cell growth at 10 uM after 48 hrs by SRB assay relative to untreated control; details: NCI-H460, 48 h, read-out: Activity; method in brief: as §1
SK-MEL-2 = assay: Cytotoxicity against human SK-MEL-2 cells assessed as cell growth at 10 uM after 48 hrs by SRB assay relative to untreated control; details: SK-MEL-2, 48 h, read-out: Activity; method in brief: as §1
CCRF-CEM = assay: Cytotoxicity against human CCRF-CEM cells assessed as cell growth at 10 uM after 48 hrs by SRB assay relative to untreated control; details: read-out: Activity; method in brief: as §2
SK-MEL-5 = assay: Cytotoxicity against human SK-MEL-5 cells assessed as cell growth at 10 uM after 48 hrs by SRB assay relative to untreated control; details: SK-MEL-5, 48 h, read-out: Activity; method in brief: as §3
NCI-H522 = assay: Cytotoxicity against human NCI-H522 cells assessed as cell growth at 10 uM after 48 hrs by SRB assay relative to untreated control; details: NCI-H522, 48 h, read-out: Activity; method in brief: as §1
HOP-92 = assay: Cytotoxicity against human HOP92 cells assessed as cell growth at 10 uM after 48 hrs by SRB assay relative to untreated control; details: HOP-92, 48 h, read-out: Activity; method in brief: as §2
[6] = Cytotoxicity against human OVCAR4 cells assessed as cell growth at 10 uM after 48 hrs by SRB assay relative to untreated control; details: OVCAR-4, 48 h, read-out: Activity; method in brief: as §1
SK-OV-3 = assay: Cytotoxicity against human SKOV3 cells assessed as cell growth at 10 uM after 48 hrs by SRB assay relative to untreated control; details: SK-OV-3, 48 h, read-out: Activity; method in brief: as §3

`Cc1ccc(C2=Nc3nc4ccccn4c3C(=O)[C@@H]3CCCN23)cc1` gave a growth at 10 µM (NCI-H322M) of 104%, a growth at 10 µM [1] of 94% and a growth at 10 µM (COLO 205) of 94.4%. The growth at 10 µM (MDA-MB-231) was 93.8%, the growth at 10 µM (SNB-19) was 92.2% and the growth at 10 µM (NCI-H226) was 86.5%. The growth at 10 µM (CAKI-1) was 91.8%, the growth at 10 µM (SF-539) was 92.5% and the growth at 10 µM (SK-MEL-28) was 108%. The growth at 10 µM (HT-29) was 101%, the growth at 10 µM (SN12C) was 101% and the growth at 10 µM [2] was 80.3%. It also gave a growth at 10 µM (M14) of 94.8%, a growth at 10 µM [3] of 94.9% and a growth at 10 µM (BT-549) of 94.2%. The growth at 10 µM (RXF 393) was 85.2%, the growth at 10 µM (T47D) was 89.8% and the growth at 10 µM (HCC 2998) was 99.4%. It also gave a growth at 10 µM (OVCAR-8) of 98.1%, a growth at 10 µM [4] of 91.1% and a growth at 10 µM (ACHN) of 93.9%. It also gave a growth at 10 µM [5] of 98.8%, a growth at 10 µM (HCT-15) of 95.3% and a growth at 10 µM (OVCAR-3) of 96.7%. It also gave a growth at 10 µM (NCI-H460) of 102%, a growth at 10 µM (SK-MEL-2) of 105% and a growth at 10 µM (CCRF-CEM) of 50.2%. It also gave a growth at 10 µM (SK-MEL-5) of 92.5%, a growth at 10 µM (NCI-H522) of 102% and a growth at 10 µM (HOP-92) of 78.3%. The growth at 10 µM [6] was 98.2% and the growth at 10 µM (SK-OV-3) was 106%.
